# Compound activity (PubChem BioAssay)
# Hits are enriched below; roughly 3.6% of the tested compounds scored in any of these assays.
# SR-BI HDL uptake = inhibitors of mouse SR-BI mediated HDL lipid uptake. ldlA[mSR-BI] CHO cells, DiI-HDL uptake fluorescence, 3 h. Q61009. 320,000 tested, 0.96% active. inhibition, % at 12.5 µM;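 active = mean replicate inhibition of at least 70% and a set share of replicates each scoring 70 or more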;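 note: 0% = median of neutral control wells and 100% = median of positive control wells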
# Target sequence (Q61009 whole entry, looked up): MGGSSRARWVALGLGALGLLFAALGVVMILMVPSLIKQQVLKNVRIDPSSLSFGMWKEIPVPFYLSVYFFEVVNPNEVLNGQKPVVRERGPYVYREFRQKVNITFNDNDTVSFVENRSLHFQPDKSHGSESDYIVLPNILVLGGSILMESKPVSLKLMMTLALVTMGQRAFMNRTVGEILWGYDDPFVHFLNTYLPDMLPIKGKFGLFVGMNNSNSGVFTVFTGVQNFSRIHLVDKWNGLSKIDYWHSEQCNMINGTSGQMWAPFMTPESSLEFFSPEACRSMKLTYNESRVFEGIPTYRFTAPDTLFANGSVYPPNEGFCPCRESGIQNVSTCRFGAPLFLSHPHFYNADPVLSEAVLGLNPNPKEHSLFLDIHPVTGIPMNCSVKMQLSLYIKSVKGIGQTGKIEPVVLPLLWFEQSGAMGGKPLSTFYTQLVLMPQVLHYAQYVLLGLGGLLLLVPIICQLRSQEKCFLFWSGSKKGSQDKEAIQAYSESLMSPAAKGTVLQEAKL
# Wnt act = activates Wnt/beta-catenin signaling in a reporter cell assay. activator, plate reader. activation, % at 9.35 µM. 300,000 tested, 1.2% active; in the data active = activation above about 30%, passing the limit was not always enough;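 note: 0% = neutral control wells and 100% = positive control wells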
# HSF-1 act = increases HSF-1 driven luciferase reporter signal; NIH3T3-HGL HSF-1 luciferase reporter, MG132, 8 h; 100% = twice DMSO control signal; AID 504408; activation, % at 9 µM; 300,000 tested, 1.7% active;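 active = mean replicate activation of at least 50% with a set share of replicates each reaching 50%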;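 note: 0% = median of the neutral control wells and 100% = twice that signal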
# MITF TRPM1 HTS = activators of MITF-driven TRPM1 promoter activity in SK-MEL-5 cells; activation, % at 12.5 µM; SK-MEL-5 TRPM1-promoter luciferase, 24 h; % of positive control, neutral wells = 0; 300,000 tested, 0.75% active;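 active = mean activation of at least 80% with every replicate also reaching 80%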;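 note: 0% = neutral control wells and 100% = parthenolide positive control wells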
# SR-BI DiI-HDL act = enhances SR-BI lipid uptake from DiI-HDL. 320,000 tested, 0.096% active. CHO ldlA[mSR-BI] cells, DiI-HDL uptake fluorescence, 3 h; 100 = double the neutral-control signal. activation, % at 12.5 µM;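 active = mean replicate activation of at least 60% and every replicate at or above 60%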;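 note: 0% = median plate neutral-control signal and 100% = twice that signal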
#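 Material – SR-BI-overexpressing, LDLR-lacking CHO cells · Medium – BSA-supplemented, HEPES-buffered Ham's F12, pH 7.4 · Doses – single concentration · Times – compound with DiI-HDL co-incubation, 3 h at 37 °C · Measured by – bottom-read fluorescence, 550/595 nm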
# An asterisk follows results filed as active; ? = inconclusive; nt = no result given.
SMILES,SR-BI HDL uptake,Wnt act,HSF-1 act,MITF TRPM1 HTS,SR-BI DiI-HDL act
CC1CCN(CCc2nc3cc(NC(=O)COc4ccc(Cl)cc4)ccc3n2C)CC1,4,1,72*,-21,-4
N#C/C(=C\c1ccc(O)c([N+](=O)[O-])c1)C(=O)NCc1ccccc1,nt,47*,-16,-10,nt
Fc1ccccc1SCc1nnc(-c2ccccc2Br)o1,22,13,79*,42,-22
CCc1ccc(NC(=O)c2noc3c2CCc2ccccc2-3)cc1,-12,33*,31,nt,12
CN1CCN(c2ccc(NC(=O)c3ccc(C(F)(F)F)cc3)cn2)CC1,8,-1,-11,3,-8
N/C(=N\OC(=O)COc1ccc2ccccc2c1Br)c1ccccn1,-21,44*,83*,?,21
COc1cccc(C(=O)NCC(=O)N2CCN(c3ccc(C(F)(F)F)cn3)CC2)c1,18,1,nt,0,-18
COc1ccc(-c2csc(NC(=O)c3ccoc3C)n2)cc1,41,13,24,86*,-41
CC(=O)N1CCN(c2cc(-c3ccccc3)nc3cc(-c4cccc(Cl)c4)nn23)CC1,nt,-2,nt,nt,nt
CC(C)c1cc(C(=O)Nc2cccc(Cl)c2)no1,-7,nt,nt,90*,7
O=C(Nc1ccn(Cc2ccccc2F)n1)c1ccc(COc2ccccc2Cl)cc1,51,nt,4,-13,-51
Cc1cc(NC(=O)c2ccc(OCC3CCCO3)cc2)ccc1Br (stereo not given),nt,52*,nt,nt,nt
COc1ccc2cc(C(=O)N/N=C/c3sc4ccccc4c3O)ccc2c1,96*,nt,6,-5,-96
Cc1nn(-c2ccccc2)c(Cl)c1/C=N/NC(N)=O,5,2,3,nt,-5
COc1ccc(C(=O)CC(=O)C(=O)Nc2cc(OC)c(OC)c(OC)c2)cc1,13,-2,77*,10,-13
O=C(N/N=C/c1ccc(N2CCOCC2)cc1)c1cccs1,6,56*,19,43,-6
O=C(c1n[nH]c2ccccc12)N1CCOCC1,10,0,2,10,-10
COc1cccc(CN2CCc3ccc(NC(=O)CCc4ccc(C)cc4)cc3C2)c1O,64,-1,2,6,-64
C/C(=N\N=c1/sc2ccccc2n1C)c1ccccn1,-1,52*,0,64,1
O=C(NC(=S)NNC(=O)c1cc2ccccc2cc1O)c1ccco1,146*,2,4,30,-146
CN(C)S(=O)(=O)c1cccc(NC(=O)COC(=O)/C=C/c2ccc([N+](=O)[O-])cc2)c1,35,-1,63*,-1,-35
C/C(=N\NC(=O)c1ccccc1N)c1ccc(NC(=O)Cc2ccccc2)cc1,23,8,44,30,-23
Cc1ccccc1OCC(=O)N/N=C/c1ccc([N+](=O)[O-])o1,17,2,22,-77,-17
COc1ccc(-c2nn(C)c(=O)c3ccccc23)cc1NC(=O)Cn1nc(C)c2ccccc2c1=O,34,1,-1,-15,-34
COc1ccc(Cl)c2c1[nH]c1nc(SCc3cccnc3)nnc12,0,-1,9,17,0
SMILES,SR-BI HDL uptake,Wnt act,HSF-1 act,MITF TRPM1 HTS,SR-BI DiI-HDL act
CC1=C(C(=O)Nc2ccccn2)C(c2ccc(Cl)cc2)NC(=S)N1 (stereo not given),5,2,64*,38,-5
COc1ccc(OC)c(Nc2nc(-c3ccncc3)nc3ccccc23)c1,48,0,-14,-1,-48
Cc1cc(-c2nc3ncccc3o2)ccc1NC(=S)NC(=O)C(C)C,12,nt,52*,7,-12
COc1cc2sc3cc(NCc4ccc(C)o4)ccc3c(=O)c2cc1OC,80*,?,nt,109*,-80
O=C(NCc1ccccc1)[C@@H]1CCCN1C(=O)[C@H]1CCCN1C(=O)c1ccc(F)cc1F,nt,-6,nt,nt,nt
Cc1cc(OCC(=O)Nc2ccncc2)ccc1Cl,-18,-4,-1,0,18
CC(Cc1cccs1)NC(=O)Nc1ccccc1 (stereo not given),-2,nt,-15,30,2
O=C(O)c1ccc(C(S(=O)(=O)c2ccccc2)S(=O)(=O)c2ccccc2)cc1,nt,0,nt,nt,nt
Cc1ccsc1/C=C/c1ccc2ccccc2n1,1,-2,-35,-15,-1
Cc1ccc(-c2nc3ncccc3o2)cc1NC(=O)C(C)C,-17,1,-8,nt,17
O=C(Nc1ccc([N+](=O)[O-])cc1)c1ccc(S(=O)(=O)N2CCCC2)cc1,nt,-3,-3,-8,nt
COc1ccc(N=N/C(=C\O)C(=O)c2cccs2)cc1,25,2,67*,-6,-25
COc1ccc(CNC(=O)COc2cc3c(c4oc(=O)cc(C)c24)CCC(C)(C)O3)cc1,40,-1,-7,-6,-40
CCN(CC)C(=O)/C(=C/c1cn(S(=O)(=O)N(C)C)c2ccccc12)NC(=O)c1ccc(OC)cc1,88*,0,17,-3,-88
CC(=O)c1cnc2c(-c3cccc(Br)c3)cnn2c1C,15,9,-9,95*,-15
COc1ccc(-n2cnc3sccc3c2=O)cc1,-2,5,21,3,2
COc1ccc2cc(C(=O)CS(=O)(=O)c3ccccc3)c(=O)oc2c1,-6,-1,40,5,6
O=C(/C=C/c1ccc(Cl)cc1)NCc1cccs1,-13,13,-5,53,13
CCC(=O)OCCNc1cc(Sc2nc3ccccc3s2)c2nonc2c1[N+](=O)[O-],9,-1,85*,-58,-9
Cc1ccc2ncc(S(=O)(=O)c3ccccc3)c(N3CCCCC3C)c2c1 (stereo not given),-12,-1,0,nt,9
C[C@H]1CN([C@@H](C)CO)C(=O)Cc2cc(NC(=O)CCC(F)(F)F)ccc2O[C@H]1CN(C)Cc1ccc(C(F)(F)F)cc1,-25,-8,nt,-5,25
COc1ccc(CCN2CC(C(=O)NCc3cccc4[nH]ccc34)CCC2=O)cc1 (stereo not given),-12,0,-4,5,12
Cc1ccc(S(=O)(=O)N2CCC(C(=O)NNC(=O)c3ccccc3O)CC2)cc1C,72*,-10,-5,-29,-72
CCOc1ccc(Cc2nc(-c3nonc3N)no2)cc1OCC,3,nt,36,1,-3
CSc1sc(C(=O)NNC(C)=O)c2c1C1(CCC2)SCCS1,7,-1,10,nt,-7
COc1ccc(-c2cc(-c3cc(C)ccc3O)[nH]n2)cc1,69,-8,264*,30,-69
N/C(=N\OC(=O)c1ccc(Cl)cc1Cl)c1cccnc1,-33,32*,48,24,33
CCC1CCCCN1S(=O)(=O)c1ccc(NC(=O)C2CC(=O)N(C(C)(C)C)C2)cc1 (stereo not given),-4,33*,nt,48,4
c1ccc(-c2nc3nc4ccccc4nc3n2Cc2ccco2)cc1,-1,44*,-3,34,1
Cc1ccc(S(=O)(=O)N2[C@@H](c3cccc(Cl)c3)C(C(=O)OC(C)(C)C)=CC[C@H]2c2ccc(C(C)C)cc2)cc1,nt,0,nt,nt,nt
